≈ marks a conversion by molar mass, not a printed value. Calls of active or inactive are those of the source. No cut-off for these calls is given here.
Columns and labels:
Staphylococcus aureus [1] = test: Antimicrobial activity against Staphylococcus aureus SA-1199B expressing wild type norA and co-expressing GrlA A116E mutant by microdilution method; format: organism-based; conditions: in vivo
How it was run: (§1)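 CLSI broth microdilution MIC of the compound alone. Strains: SA-K1902 (norA deleted), SA-K2378 (SA-K1902 carrying norA plus its promoter on multicopy plasmid pCU1), SA-1199B (norA overexpressing, GrlA A116E).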

[2] = target: T1, Quinolone resistance protein NorA (Staphylococcus aureus) (UniProt P0A0J7); test: Inhibition of NorA in Staphylococcus aureus SA-1199B expressing GrlA A116E mutant assessed as minimal potentiating drug concentration causing 8 fold reduction in ciprofloxacin MIC by microdilution method based Checkerboard assay
T1 sequence (whole entry): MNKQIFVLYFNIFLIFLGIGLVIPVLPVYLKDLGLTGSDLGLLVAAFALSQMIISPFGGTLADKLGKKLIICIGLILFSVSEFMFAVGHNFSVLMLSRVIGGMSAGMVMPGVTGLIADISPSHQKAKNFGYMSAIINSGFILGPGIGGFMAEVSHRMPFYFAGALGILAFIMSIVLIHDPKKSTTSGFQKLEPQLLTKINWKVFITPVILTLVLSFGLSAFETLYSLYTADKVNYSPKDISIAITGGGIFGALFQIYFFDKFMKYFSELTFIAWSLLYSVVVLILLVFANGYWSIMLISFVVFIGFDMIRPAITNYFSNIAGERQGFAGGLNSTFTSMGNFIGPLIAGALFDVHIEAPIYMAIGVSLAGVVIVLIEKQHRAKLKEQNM

Staphylococcus aureus [3] = test: Synergistic potentiation of ciprofloxacin-induced antimicrobial activity against wild type Staphylococcus aureus ATCC 25923 at 0.78 to 100 ug/ml by microdilution method based Checkerboard assay; format: functional, organism-based
Staphylococcus aureus [4] = test: Synergistic potentiation of ciprofloxacin-induced antimicrobial activity against Staphylococcus aureus SA-1199 at 0.78 to 100 ug/ml by microdilution method based Checkerboard assay; format: functional, organism-based
[5] = target: T1, Quinolone resistance protein NorA (Staphylococcus aureus); test: Inhibition of NorA in Staphylococcus aureus SA-1199B expressing GrlA A116E mutant assessed as synergistic potentiation of ciprofloxacin-induced antimicrobial activity at 0.78 to 100 ug/ml by microdilution method based Checkerboard assay
[6] = target: T1, Quinolone resistance protein NorA (Staphylococcus aureus); test: Inhibition of NorA in Staphylococcus aureus SA-1199B expressing GrlA A116E mutant assessed as synergistic potentiation of ciprofloxacin-induced antimicrobial activity by measuring reduction in ciprofloxacin MIC at 0.78 ug/ml by microdilution method based Checkerboard assay
[7] = target: T1, Quinolone resistance protein NorA (Staphylococcus aureus); test: Inhibition of NorA in Staphylococcus aureus SA-K2378 assessed as synergistic potentiation of ciprofloxacin-induced antimicrobial activity at 0.78 to 100 ug/ml by microdilution method based Checkerboard assay
[8] = Cytotoxicity in human HepG2 cells assessed as reduction in cell viability incubated for 24 hrs by ATP bioluminescence assay; format: cell-based
How it was run: (§2)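 Cells were grown to confluence overnight in RPMI 1640 with 10% heat-inactivated fetal calf serum, penicillin and streptomycin. Monolayers were exposed for 24 h at 37 °C to scalar concentrations (0-250 µg/mL). Viability was read by ATP bioluminescence, each concentration in triplicate. CC50 is the concentration reducing cell number by 50% versus untreated controls.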

[9] = Cytotoxicity in human THP1 cells assessed as reduction in cell viability incubated for 24 hrs by ATP bioluminescence assay; format: cell-based, THP-1; how it was run: as §2
Staphylococcus aureus [10] = test: Antimicrobial activity against Staphylococcus aureus ATCC 25923 by microdilution method; format: organism-based; conditions: in vivo
How it was run: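 Broth microdilution MIC per CLSI guidelines. ATCC 25923 is norA wild-type. SA-1199B overexpresses norA and carries an A116E GrlA substitution.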

[11] = Selectivity index, ratio of CC50 for human HepG2 cells to inhibition of NorA in Staphylococcus aureus SA-1199B expressing GrlA A116E mutant assessed as minimal potentiating drug concentration causing 8 fold reduction in ciprofloxacin MIC by microdilution method based Checkerboard assay; format: toxicity; conditions: read-out: Selectivity Index
How it was run: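 CC50 cells (HepG2 for […], THP-1 for […]) were grown to confluence in RPMI 1640 with 10% FCS, penicillin and streptomycin. They were exposed 24 h at 37 °C to 0–250 µg/mL. Viability was read by ATP bioluminescence, triplicate. CC50 is the concentration reducing cell number 50% versus untreated.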

Staphylococcus aureus [12] = test: Antimicrobial activity against NorA deficient Staphylococcus aureus SA-K1902 by microdilution method; format: organism-based; conditions: in vivo; how it was run: as §1
Staphylococcus aureus [13] = test: Antimicrobial activity against mepA deficient Staphylococcus aureus SA-K2885 by microdilution method; format: organism-based; conditions: in vivo
How it was run: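 CLSI broth microdilution MIC of the compound alone in norA-deleted strains. SA-K2885 carries empty pALC2073 and SA-K2886 carries pALC2073-mepA (xyl/tetO promoter). 0.05 µg/mL tetracycline was present throughout to induce.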

Staphylococcus aureus [14] = test: Induction of membrane depolarization in Staphylococcus aureus SA-1199B expressing wild type norA at 1 to 10 ug/ml incubated for 30 mikns by DiOC2(3) fluorescent probe based cytofluorimetry; format: organism-based; conditions: in vivo
How it was run: (§3)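 SA-1199B was grown in MHB at 37 °C to OD600 0.6, washed, and diluted to 1×10^6 CFU/mL in filtered PBS. DiOC2(3) was added at 30 µM final, and compound at 1, 5 or 10 µg/mL for 30 min. CCCP 5 µM final served as positive control. Flow cytometry with 488 nm excitation gave a red/green ratio normalized to the DiOC2(3) blank, expressed as % depolarized versus drug-free control.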

Staphylococcus aureus [15] = test: Induction of membrane depolarization in Staphylococcus aureus SA-1199B expressing wild type norA at 1 ug/ml incubated for 30 mikns by DiOC2(3) fluorescent probe based cytofluorimetry; format: organism-based; conditions: in the assay text read “overexpressing norA” for “expressing wild type norA”; how it was run: as §3
[16] = Metabolic stability in mouse liver microsomes assessed as parent compound remaining at 50 uM in presence of NADPH regenerating system incubated for 120 mins by UPLC/MS analysis; format: ADME, microsome; conditions: read-out: Stability
How it was run: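 1 mg/mL mouse liver microsomes in 0.1 M Tris-HCl pH 7.4 with test compound at 50 µM, DMSO up to ~3%. Preincubated 5 min at 37 °C, then started with NADPH regeneration system. Stopped at 120 min with cold methanol and centrifuged. Supernatant analysed by UPLC/MS (ESI, tandem quadrupole).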

Cytochrome P450 3A4 = Cytochrome P450 3A4 (Homo sapiens, UniProt P08684); test: Inhibition of human recombinant CYP3A4 at 1 uM using beetle D-luciferin as substrate by CYP450-Glo assay; format: ADME; conditions: recombinant enzyme
Sequence of Cytochrome P450 3A4 (P08684 whole entry): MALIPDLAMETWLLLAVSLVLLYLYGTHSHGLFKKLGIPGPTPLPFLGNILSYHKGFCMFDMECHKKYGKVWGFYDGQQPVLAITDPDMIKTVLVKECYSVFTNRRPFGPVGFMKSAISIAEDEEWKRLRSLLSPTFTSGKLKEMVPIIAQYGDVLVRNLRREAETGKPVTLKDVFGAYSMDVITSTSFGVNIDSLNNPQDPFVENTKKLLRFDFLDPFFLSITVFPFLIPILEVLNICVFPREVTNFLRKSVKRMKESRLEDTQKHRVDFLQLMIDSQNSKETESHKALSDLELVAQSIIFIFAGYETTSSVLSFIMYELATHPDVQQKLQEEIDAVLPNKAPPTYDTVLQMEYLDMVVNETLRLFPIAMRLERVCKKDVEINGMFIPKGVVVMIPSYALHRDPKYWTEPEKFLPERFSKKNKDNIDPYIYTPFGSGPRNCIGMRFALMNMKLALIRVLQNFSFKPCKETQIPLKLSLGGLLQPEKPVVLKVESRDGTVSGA
How it was run: (§4)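 Luminescent P450-Glo assay in which recombinant human CYP3A4 or CYP2D6 converts a beetle D-luciferin derivative to D-luciferin. Compound was tested at 1 and 10 µM.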

Cytochrome P450 2D6 [17] = target: T2, Cytochrome P450 2D6 (Homo sapiens, UniProt P10635); test: Inhibition of human recombinant CYP2D6 at 10 uM using beetle D-luciferin as substrate by CYP450-Glo assay; format: ADME; conditions: recombinant enzyme; how it was run: as §4
T2 sequence (P10635 whole entry): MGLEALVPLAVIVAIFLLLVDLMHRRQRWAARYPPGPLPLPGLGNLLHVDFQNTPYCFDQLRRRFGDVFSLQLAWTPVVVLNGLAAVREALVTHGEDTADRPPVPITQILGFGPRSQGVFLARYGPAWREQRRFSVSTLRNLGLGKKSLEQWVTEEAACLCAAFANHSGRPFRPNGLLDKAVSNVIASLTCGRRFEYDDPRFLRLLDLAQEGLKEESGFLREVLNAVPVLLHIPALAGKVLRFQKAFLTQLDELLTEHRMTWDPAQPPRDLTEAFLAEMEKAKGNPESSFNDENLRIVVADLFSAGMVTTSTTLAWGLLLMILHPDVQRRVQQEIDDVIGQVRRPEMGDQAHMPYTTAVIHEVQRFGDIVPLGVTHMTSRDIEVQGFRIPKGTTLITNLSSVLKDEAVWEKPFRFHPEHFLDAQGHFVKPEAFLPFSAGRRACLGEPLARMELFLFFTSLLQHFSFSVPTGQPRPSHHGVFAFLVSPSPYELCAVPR

Cytochrome P450 2D6 [18] = target: T2, Cytochrome P450 2D6; test: Inhibition of human recombinant CYP2D6 at 1 uM using beetle D-luciferin as substrate by CYP450-Glo assay; format: ADME; conditions: recombinant enzyme; how it was run: as §4

| Compound | MIC (Staphylococcus aureus [1]) [µM] | Activity [2] [µg/mL] | synergistic potentiation of ciprofloxacin activity (Staphylococcus aureus [3]) | inhibition (Staphylococcus aureus [4]) | inhibition [5] | fold change (FC) [6] | inhibition [7] | CC50 at 24 h [8] [µg/mL] | CC50 at 24 h [9] [µg/mL] | MIC (Staphylococcus aureus [10]) [µg/mL] | selectivity ratio [11] | MIC (Staphylococcus aureus [12]) [µg/mL] | MIC (Staphylococcus aureus [13]) [µg/mL] | Activity (Staphylococcus aureus [14]) | Activity (Staphylococcus aureus [15]) [%] | remaining at 2 h, 50 µM [16] [%] | inhibition (INH) (Cytochrome P450 3A4) | inhibition (INH) (Cytochrome P450 2D6 [17]) | inhibition (INH) (Cytochrome P450 2D6 [18]) |
| --- | --- | --- | --- | --- | --- | --- | --- | --- | --- | --- | --- | --- | --- | --- | --- | --- | --- | --- | --- |
| CCCOc1ccc(-c2cc(OCCN3CCc4cc(OC)c(OC)cc4C3)c3cc(OC)c(OC)cc3n2)cc1 | > 179 | 0.78 | Active | Active | Active | 8 | Active | 74 (≈ 132 µM) | 37 (≈ 66.2 µM) | > 100 | 95 | 100 (≈ 179 µM) | 100 (≈ 179 µM) | Dose-dependent effect | < 20 | 62 | Not Active | Active | Not Active |
| CCCOc1ccc(-c2cc(OCCN3CCCCC3)c3cc(OC)ccc3n2)cc1 | 238 (≈ 100 µg/mL) | 0.78 | Active | Active | Active | 8 | Active | 42 (≈ 99.9 µM) | > 100 | 50 (≈ 119 µM) | 50 | 25 (≈ 59.4 µM) | 12.5 (≈ 29.7 µM) | Dose-dependent effect | < 10 | > 90 | Not Active | Active | Not Active |

Source: ChEMBL document CHEMBL4145675, “2-Phenylquinoline S. aureus NorA Efflux Pump Inhibitors: Evaluation of the Importance of Methoxy Group Introduction” (J Med Chem, 2018)
